MrgX1 antagonist: antagonists of human MrgX1 receptor. Q96LB2. B-score at 10 µM. MRGX1-HEK293 calcium flux, Fluo-4, BAM8-22 antagonism; hits give low values. AID 588676. 310,000 compounds, 1.3% hits;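 active means calcium-response B-score plate-corrected more than 3 library SD below zero, starting fluorescence within 5 deviations, no agonist response on first addition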;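 further: peak minus trough fluorescence over baseline after final BAM8-22 challenge near maximal dose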
Target sequence (Q96LB2 whole entry, looked up): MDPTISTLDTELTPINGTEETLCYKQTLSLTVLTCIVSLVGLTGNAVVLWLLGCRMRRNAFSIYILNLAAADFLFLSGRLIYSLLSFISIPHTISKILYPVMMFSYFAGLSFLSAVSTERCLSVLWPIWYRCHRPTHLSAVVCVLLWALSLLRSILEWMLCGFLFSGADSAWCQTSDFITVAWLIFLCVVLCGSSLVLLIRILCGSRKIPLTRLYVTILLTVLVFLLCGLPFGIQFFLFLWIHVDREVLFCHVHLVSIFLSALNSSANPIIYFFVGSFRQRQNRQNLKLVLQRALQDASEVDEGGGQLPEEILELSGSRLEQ
MrgX1 ag: agonists of human MrgX1 receptor. Q96LB2. MrgX1-HEK293 cells, Fluo-4 calcium fluorescence, agonist mode; hits give high values. B-score at 10 µM. 310,000 compounds, 0.44% hits. AID 588627;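 active means calcium response B-score plate-corrected fluorescence ratio at least 3 library SD, with starting fluorescence B-score inside 5 SD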
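Test system: HEK293 cells stably expressing human MrgX1 receptor; Input: fifteen thousand cells per well; Dosing: compound delivered in addition one of three; Schedule: overnight seeding, then 1 h dark dye loading; Technique: Fluo-4 NW calcium fluorescence; Measure: B-scored fluorescence response ratio; Controls: positive and negative controls per plate.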
RGS4 inh: human RGS4 inhibition; AID 463165; B-score at 10 µM; 310,000 compounds, 0.45% hits; HEK293 M3R/RGS4 inducible, Fluo-4 calcium flux; hits give high values; triggered by carbachol at its EC20;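 active means B-score, a plate-corrected calcium signal, over three deviations above library mean, with baseline fluorescence within five deviations of library mean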;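 further: RGS4 expression induced by doxycycline in cells with stable M3 receptor; B-score is computed from the integrated fluorescence ratio over baseline after carbachol; higher B-score means a larger calcium signal and so more RGS4 inhibition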
Target sequence (P49798 whole entry, looked up): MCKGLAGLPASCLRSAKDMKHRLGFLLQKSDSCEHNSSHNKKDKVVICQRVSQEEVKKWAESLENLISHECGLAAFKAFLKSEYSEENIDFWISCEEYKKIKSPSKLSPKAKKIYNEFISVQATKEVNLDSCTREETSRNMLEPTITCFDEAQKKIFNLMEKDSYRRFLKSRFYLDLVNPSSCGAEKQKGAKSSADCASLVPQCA
MrgX1 PAM: human MrgX1 positive allosteric modulation, primary screen; MrgX1-HEK293, Fluo-4 calcium flux, FDSS; hits give high values; Q96LB2; B-score at 10 µM; 310,000 compounds, 0.63% hits; AID 588675;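 active means plate-corrected calcium response at least 3 library SD above typical, normal starting fluorescence, not activating the receptor alone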;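 further: compound read alongside a low EC10 to EC30 dose of BAM8-22 agonist; peak minus trough fluorescence over baseline measured at the second addition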
RGS4 act: potentiators or activators of RGS4; HEK293 M3R/inducible RGS4, carbachol calcium flux Fluo4; hits give low values; B-score at 10 µM; 310,000 compounds, 0.92% hits;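 active means B-score of the integrated calcium signal more than 4 SD below the library mean, with starting fluorescence not abnormally high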;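 further: negative B-score means reduced calcium response which marks RGS4 activation or potentiation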
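Reagent: ECmax carbachol challenge; Test system: M3R-expressing HEK293 line, RGS4 induced by doxycycline; Schedule: overnight RGS4 induction, 30 min dye load 37 °C, 20 min compound RT; Detection: calcium dye Fluo4 fluorescence; Read-out: Agonist-evoked peak-minus-minimum fluorescence over baseline, integrated ratio, B score.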
MrgX1 PAM conf: human MrgX1 positive allosteric modulation, re-confirmation; 1,200 compounds, 13% hits; MrgX1-HEK293, Fluo-4 calcium fluorescence, FDSS; shares compounds with MrgX1 PAM; AID 602413; activation (ratio percentage), % at 10 µM;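 active means ratio at least 3 SD above the weak peptide control, stable starting fluorescence, no direct agonism earlier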;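 further: compound followed by low BAM8-22 agonist challenge near EC20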
HEK293 Ca flux: activity in parental HEK293 cells lacking MrgX1 | fluorescence ratio F(max-min)/F0 at 10 µM | 4,000 compounds, 2% hits | Fluo-4 calcium fluorescence, FDSS | AID 624111 | shares compounds with MrgX1 antagonist;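 active means duplicate-averaged calcium fluorescence ratio at least three times the standard deviation of buffer wells, a nonspecific response in parental cells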
HEK293 Ca counter: activity in parental HEK293 cells without MrgX1 | parental HEK293 calcium flux, Fluo-4 fluorescence ratio; hits give high values | shares compounds with MrgX1 antagonist | AID 624114 | 4,000 compounds, 0.4% hits | fluorescence ratio F(max-min)/F0 at 10 µM;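 active means calcium fluorescence ratio, averaged over duplicates, at least 3 SD of the buffer-well ratio, meaning a nonspecific response in receptor-free cells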;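 further: untransfected parental HEK293 lacking MrgX1 used as counterscreen for MrgX1 allosteric activators; fluorescence change taken during the second addition on a kinetic imager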
HEK293 Ca cntr2: activity in parental HEK293 cells lacking MrgX1 receptor. Fluo-4 calcium fluorescence (FDSS); hits give high values. shares compounds with MrgX1 antagonist. AID 624115. 4,000 compounds, 8.7% hits. fluorescence ratio F(max-min)/F0 at 10 µM;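 active means calcium fluorescence ratio at least three times the spread of buffer wells, meaning a non-specific response in parental cells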
Starred values were filed as active, the others as inactive; i = inactive; nt = no result shown. Only some compounds are listed: those with a hit (about 3.5% of all), similar ones and a draw of the others.

SMILES	MrgX1 antagonist	MrgX1 ag	RGS4 inh	MrgX1 PAM	RGS4 act	MrgX1 PAM conf	HEK293 Ca flux	HEK293 Ca counter	HEK293 Ca cntr2
CCSc1nc2ccccc2c(=O)n1Cc1ccc(F)cc1	i	i	i	9.82*	i	i	i	i	i
NS(=O)(=O)c1ccc(CCNC(=S)NC2CCCCC2)cc1	i	i	i	i	i	nt	nt	nt	nt
Cc1ccc(NC(=O)c2nc[nH]c2C(=O)N2CCC(C)CC2)cc1	i	i	i	9.07*	i	i	i	i	i
CN(C(=O)c1ccccc1Cl)c1ccccc1C(=O)NCCc1ccccc1	i	i	i	i	i	nt	nt	nt	nt
O=C(O)CSc1ncnc2scc(-c3ccc(Br)cc3)c12	i	i	i	10.3*	i	i	i	i	i
COC(=O)c1ccc(CN2CCC(CO)(Cc3cccc(OC)c3)CC2)cc1	i	i	i	i	i	nt	nt	nt	nt
CNc1nc(Sc2ccc(C)cc2)cc(C(F)(F)F)n1	i	i	i	14.5*	i	16.2%*	i	i	i
Cc1c(C=O)c2ccccn2c1C(=O)c1ccc(F)cc1	i	i	i	i	i	nt	nt	nt	nt
Cc1ccc(C(=O)Nc2ccc(Nc3ccccc3)cc2)c(Cl)c1	i	i	i	i	i	nt	nt	nt	nt
CCCCCOc1ccc(Br)cc1CSC(=N)N	nt	nt	i	nt	i	nt	nt	nt	nt
COc1cc(OC)cc(C(=O)NCC(=O)Nc2ccc(-c3ccccc3)cc2)c1	i	i	i	i	i	nt	nt	nt	nt
CC(=O)c1c(-c2ccc(C)cc2)nc2c3ccccc3ccn12	i	i	i	6.79*	i	15.5%*	i	i	i
CCCCCN1CC(=O)N2C(C)c3[nH]c4ccccc4c3C[C@H]2C1=O (stereo not given in full)	i	i	i	13.7*	i	i	i	i	i
Cc1cc(/C=C2\Cc3ccccc3C2=O)c(C)n1-c1ccccc1	i	i	i	25.5*	i	i	i	i	i
COc1ccc(S(=O)(=O)N2CCCOC2CNC(=O)C(=O)NCc2ccco2)cc1 (stereo not given)	i	i	i	i	i	nt	nt	nt	nt
COc1ccc(CC(=O)NCCS(=O)(=O)N2CCN(c3ccccc3OC)CC2)cc1	i	i	i	i	i	nt	nt	nt	nt
CCOC(=O)c1c(-c2ccccc2)oc2ccc(OC(C)C(=O)O)cc12 (stereo not given)	i	i	i	7.72*	i	i	i	i	i
Cc1cccc(C)c1NC(=O)NN=C1CCCCC1	i	i	i	i	i	nt	nt	nt	nt
CN1C(=O)C(C)(C)c2cc(S(=O)(=O)N3CCN(c4ccccc4F)CC3)ccc21	i	i	i	i	i	nt	nt	nt	nt
O=C(CC1(O)C(=O)Nc2ccccc21)c1cccc(Br)c1 (stereo not given)	i	i	i	i	i	nt	nt	nt	nt
CC(C)CC(=O)NC(NCC1CCCO1)C(Cl)(Cl)Cl (stereo not given)	i	i	i	i	i	nt	nt	nt	nt
CC(=O)c1cc2c(cc1NC(=O)CN1CCCCC1C)OCO2 (stereo not given)	i	i	i	11.3*	i	i	i	i	i
CCOc1ccc2ncc(C(=O)c3ccc(OC)cc3)c(N3CCN(CC)CC3)c2c1	i	i	i	i	i	nt	nt	nt	nt
CCc1ccc(C(N)=S)cc1	i	i	i	8.95*	i	i	i	i	i
Nc1nc(CCl)nc(N(c2ccccc2)c2ccccc2)n1	i	i	i	10.1*	i	i	i	i	i
SMILES	MrgX1 antagonist	MrgX1 ag	RGS4 inh	MrgX1 PAM	RGS4 act	MrgX1 PAM conf	HEK293 Ca flux	HEK293 Ca counter	HEK293 Ca cntr2
Cc1ccc(NC(=O)CCc2nnc3ccc(N4CCC5(CC4)OCCO5)nn23)cc1F	i	i	i	i	i	nt	nt	nt	nt
Cc1nn(CC(=O)NCCc2ccco2)c(=O)c2nn(-c3ccccc3)c(C)c12	i	i	i	i	i	nt	nt	nt	nt
COc1ccc(CCNC(=O)C2Cc3ccccc3C(=O)O2)cc1 (stereo not given)	i	i	i	14.2*	i	i	i	i	i
CCC1Nc2ncnc(N3CCCCC3)c2N(Cc2ccccc2)C1=O (stereo not given)	i	i	i	7.54*	i	i	i	i	i
CCN(CC)S(=O)(=O)c1cc(C(=O)Nc2ccc(Cl)cn2)ccc1C	i	i	i	19.5*	i	11.6%*	i	i	i
CCc1ccc(N(C(=O)c2snc(C(N)=O)c2N)C(C(=O)NCC2CCCO2)c2ccco2)cc1 (stereo not given)	i	i	i	i	i	nt	nt	nt	nt
Cc1cccc(NS(=O)(=O)c2c(C)nc3scc(C)n3c2=O)c1	i	i	i	21.1*	i	i	i	i	i
CCC(CC)C(=O)Nc1nnc(CCc2ccccc2)s1	i	i	i	i	i	nt	nt	nt	nt
CN(C)S(=O)(=O)Oc1cccc(C(=O)Nc2ccc(Cl)cc2)c1	i	i	i	7.74*	i	i	i	i	i
CC(C)(C)N1C(=O)c2ccccc2NC(=O)N1Cc1ccccc1	i	i	i	i	i	nt	nt	nt	nt
CSc1ccccc1NC(=O)c1ccccc1N(C)S(C)(=O)=O	i	i	i	8.2*	i	10.0%*	i	i	i
Cn1c(CNC(=O)c2ccco2)nnc1SCC(=O)c1ccc(Br)cc1	i	i	i	i	i	nt	nt	nt	nt
O=C(Oc1ccc2ccc(O)cc2c1)c1ccccc1Cl	i	i	i	i	i	nt	nt	nt	nt
O=C(O)c1c2c(nc3ccccc13)/C(=C/c1c(F)cccc1F)CCC2	i	i	i	8.2*	i	i	i	i	i
CC(=O)/C(=C(/O)c1ccccc1)c1nc2ccccc2[nH]1	i	i	i	11.8*	i	i	i	i	i

High-throughput results deposited in PubChem BioAssay by Johns Hopkins Ion Channel Center.
